Data as given in publication PMC10556424 (RSC Advances, 2023).

Assays:
[1] = target: T1, CYP2A6 (Homo sapiens, UniProt P11509); test: CYP450 inhibition in human liver microsomes; type: in vitro ADME; conditions: pooled human liver microsomes, pH 7.4, probe coumarin (1.5 μM)
T1 sequence (P11509 1-494): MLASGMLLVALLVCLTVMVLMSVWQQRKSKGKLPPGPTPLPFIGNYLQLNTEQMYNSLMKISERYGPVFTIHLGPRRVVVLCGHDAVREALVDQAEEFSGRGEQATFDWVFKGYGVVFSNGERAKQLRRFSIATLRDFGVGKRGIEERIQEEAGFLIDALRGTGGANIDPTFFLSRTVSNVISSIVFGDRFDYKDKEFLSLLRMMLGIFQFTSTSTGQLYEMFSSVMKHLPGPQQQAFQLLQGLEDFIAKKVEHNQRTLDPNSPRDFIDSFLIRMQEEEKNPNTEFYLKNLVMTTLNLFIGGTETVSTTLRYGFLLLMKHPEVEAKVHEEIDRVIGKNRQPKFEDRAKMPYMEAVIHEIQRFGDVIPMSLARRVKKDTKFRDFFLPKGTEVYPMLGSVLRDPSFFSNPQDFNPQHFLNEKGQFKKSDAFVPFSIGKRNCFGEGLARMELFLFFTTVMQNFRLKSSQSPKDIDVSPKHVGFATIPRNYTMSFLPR
In short: (§1)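 Test compound at 10 μM with pooled human liver microsomes (0.2 mg mL−1) and a cocktail of 10 CYP probe substrates. Buffer was 100 mM potassium phosphate, pH 7.4, with 3.3 mM MgCl2, at 37 °C. β-NADPH (1.3 mM) started the reaction. After 10 min, ice-cold 3% formic acid in 5% acetonitrile stopped it. Centrifuged samples went to LC-MS/MS; each metabolite's formation is given as % inhibition versus control.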

[2] = In vitro microsomal stability; type: in vitro ADME; conditions: human liver microsomes, 1 μM, Table 3
In short: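 Compound (1 μM) with pooled human liver microsomes (0.4 mg mL−1) in 100 mM potassium phosphate, pH 7.4, with 3.3 mM MgCl2 and 1.3 mM β-NADPH. Organic solvent was ≤1%, at 37 °C. Time-point samples were quenched with ice-cold acetonitrile containing internal standard, centrifuged, and the supernatants analysed by LC-MS/MS. Results are intrinsic clearance.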

[3] = target: T2, CYP2C8 (Homo sapiens, UniProt P10632); test: CYP450 inhibition in human liver microsomes; type: in vitro ADME; conditions: pooled human liver microsomes, pH 7.4, probe amodiaquine (1 μM)
T2 sequence (P10632 1-490): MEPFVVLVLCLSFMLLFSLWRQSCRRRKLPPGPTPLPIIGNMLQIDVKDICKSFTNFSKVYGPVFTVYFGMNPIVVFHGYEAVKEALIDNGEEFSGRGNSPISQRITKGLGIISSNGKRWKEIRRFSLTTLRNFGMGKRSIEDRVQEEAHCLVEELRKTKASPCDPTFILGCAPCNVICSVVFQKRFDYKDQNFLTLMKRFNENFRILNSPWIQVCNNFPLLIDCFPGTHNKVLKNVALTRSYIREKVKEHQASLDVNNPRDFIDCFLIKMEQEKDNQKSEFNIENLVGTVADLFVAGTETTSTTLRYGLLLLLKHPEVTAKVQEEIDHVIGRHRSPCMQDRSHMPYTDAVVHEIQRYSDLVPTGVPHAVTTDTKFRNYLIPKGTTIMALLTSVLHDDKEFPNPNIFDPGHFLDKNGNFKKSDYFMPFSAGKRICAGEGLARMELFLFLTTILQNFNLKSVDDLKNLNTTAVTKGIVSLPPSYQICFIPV
In short: as §1

[4] = system: HBV DNA in HBV-expressed HepG2.2.15 cells; test: In vitro anti-HBV activity in HepG2.2.15 cell line; type: cell-based; conditions: Hepatitis B virus, HepG2.2.15, 144 h, read-out: % HBV DNA remaining
In short: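 HepG2.2.15 cells were seeded at 5 × 10^5 per well in high-glucose DMEM with 10% heat-inactivated FBS, 300 mg L−1 G418, 1% non-essential amino acids and antibiotic–antimycotic, then held overnight at 37 °C, 5% CO2. Compound or 0.5% DMSO was given for 3 days, then renewed for 3 more days. Intracellular HBV DNA was measured by qPCR as % remaining versus vehicle; EC50 came from a 4-parameter nonlinear fit.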

[5] = target: CYP2D6 (Homo sapiens, UniProt P10635); test: CYP450 inhibition in human liver microsomes; type: in vitro ADME; conditions: pooled human liver microsomes, pH 7.4, probe dextromethorphan (2.5 μM)
Sequence of CYP2D6 (P10635 whole entry): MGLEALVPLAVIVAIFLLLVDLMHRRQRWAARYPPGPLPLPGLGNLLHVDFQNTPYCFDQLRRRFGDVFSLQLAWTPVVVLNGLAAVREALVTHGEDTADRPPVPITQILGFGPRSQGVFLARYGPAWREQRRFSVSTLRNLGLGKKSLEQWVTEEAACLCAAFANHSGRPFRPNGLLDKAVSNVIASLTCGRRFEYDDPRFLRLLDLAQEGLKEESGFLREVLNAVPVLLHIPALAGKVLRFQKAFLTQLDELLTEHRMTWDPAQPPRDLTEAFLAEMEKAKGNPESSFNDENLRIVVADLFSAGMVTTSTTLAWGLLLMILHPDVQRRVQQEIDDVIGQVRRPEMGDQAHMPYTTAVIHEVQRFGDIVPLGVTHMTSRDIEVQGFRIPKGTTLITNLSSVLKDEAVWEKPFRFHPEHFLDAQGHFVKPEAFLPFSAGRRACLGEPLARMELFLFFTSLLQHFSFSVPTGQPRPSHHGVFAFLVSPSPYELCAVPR
In short: as §1

inhibition at 10 min, 10 µM [1]: 57% | CLint [2]: 1.1 μL per min per mg protein | inhibition at 10 min, 10 µM [3]: 55% | inhibition at 10 min, 10 µM [5]: 82%
SMILES: O=C(Nc1cc(F)c(F)c(F)c1)[C@H]1CCN(C(=O)c2cc3cnccc3[nH]2)C1 [CU04, (S)-1-(1H-Pyrrolo[3,2-c]pyridine-2-carbonyl)-N-(3,4,5-trifluorophenyl)pyrrolidine-3-carboxamide]
activity at 1 µM [4]: 67%
